From article PMC9416874 (Carbohydrate research, 2014)

How the values were obtained:
[1] = target: T1, His6-Pd2,6ST(16–497) (Photobacterium damselae, UniProt O66375); assay: donor hydrolysis, capillary electrophoresis, Michaelis-Menten fit; format: biochemical; conditions: donor hydrolysis (water as acceptor); pH 8.0; 37 °C
T1 sequence (O66375 16-497): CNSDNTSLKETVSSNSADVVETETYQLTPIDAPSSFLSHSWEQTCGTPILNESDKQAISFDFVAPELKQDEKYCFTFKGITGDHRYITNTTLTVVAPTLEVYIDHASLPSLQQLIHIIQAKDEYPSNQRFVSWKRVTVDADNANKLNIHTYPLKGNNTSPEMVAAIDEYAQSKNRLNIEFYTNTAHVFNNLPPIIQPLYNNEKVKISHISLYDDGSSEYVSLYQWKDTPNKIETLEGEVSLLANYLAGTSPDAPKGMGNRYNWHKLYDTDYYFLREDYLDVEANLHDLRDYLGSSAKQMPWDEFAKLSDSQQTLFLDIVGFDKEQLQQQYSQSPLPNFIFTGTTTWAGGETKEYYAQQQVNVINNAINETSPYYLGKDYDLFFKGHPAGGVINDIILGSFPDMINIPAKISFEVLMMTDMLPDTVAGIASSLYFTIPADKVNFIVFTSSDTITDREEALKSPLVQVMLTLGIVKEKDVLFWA
Outline: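 Recombinant enzyme (6 μM) was incubated with CMP-Neu5Ac (10, 20, 40, 60, 80 and 100 mM) in 200 mM Tris-HCl pH 8.0 for 20 min, with no acceptor, in duplicate. Reactions were stopped with ethanol and centrifuged. Supernatants were run by capillary electrophoresis in 25 mM sodium tetraborate pH 9.4, with PDA detection at 200 and 254 nm. Kinetic parameters came from a Michaelis-Menten fit of the duplicate means.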

[2] = target: T2, Psp2,6ST(15–501)-His6 (Photobacterium sp. JT-ISH-224, UniProt A8QYL1, A366G); assay: sialyltransfer, HPLC with fluorescence detection, Michaelis-Menten fit; format: biochemical; conditions: 20 °C, labelled compound
T2 sequence (A8QYL1 15-501 A366G): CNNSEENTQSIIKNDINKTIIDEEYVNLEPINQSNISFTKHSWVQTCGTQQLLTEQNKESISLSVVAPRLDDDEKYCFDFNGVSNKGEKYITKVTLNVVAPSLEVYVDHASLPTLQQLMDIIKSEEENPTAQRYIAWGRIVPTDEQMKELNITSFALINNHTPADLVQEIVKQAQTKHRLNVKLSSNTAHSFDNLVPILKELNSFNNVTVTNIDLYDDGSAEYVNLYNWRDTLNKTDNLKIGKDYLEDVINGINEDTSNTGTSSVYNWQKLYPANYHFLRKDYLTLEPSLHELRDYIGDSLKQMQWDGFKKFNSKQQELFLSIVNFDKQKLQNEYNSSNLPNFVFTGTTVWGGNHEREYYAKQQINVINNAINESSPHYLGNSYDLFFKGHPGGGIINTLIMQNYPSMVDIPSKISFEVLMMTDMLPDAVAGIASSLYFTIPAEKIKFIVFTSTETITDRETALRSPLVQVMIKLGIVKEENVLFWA

[3] = substrate: CC(=O)N[C@H]1[C@H]([C@H](O)[C@H](O)CO)O[C@](OP(=O)(O)OC[C@H]2O[C@@H](n3ccc(N)nc3=O)[C@H](O)[C@@H]2O)(C(=O)O)C[C@@H]1O; assay: donor hydrolysis, capillary electrophoresis, Michaelis-Menten fit; format: biochemical, Photobacterium sp. JT-ISH-224; conditions: donor hydrolysis (water as acceptor), pH 8.0, 20 °C
[4] = substrate: Cc1cc(=O)oc2cc(O[C@@H]3O[C@H](CO)[C@@H](O[C@@H]4O[C@H](CO)[C@H](O)[C@H](O)[C@H]4O)[C@H](O)[C@H]3O)ccc12; assay: sialyltransfer, HPLC with fluorescence detection, Michaelis-Menten fit; format: biochemical, Photobacterium sp. JT-ISH-224; conditions: CMP-Neu5Ac 1.0 mM, pH 8.0, 20 °C
[5] = substrate: CC(=O)N[C@H]1[C@H]([C@H](O)[C@H](O)CO)O[C@](OP(=O)(O)OC[C@H]2O[C@@H](n3ccc(N)nc3=O)[C@H](O)[C@@H]2O)(C(=O)O)C[C@@H]1O; assay: as above; format: biochemical, Photobacterium sp. JT-ISH-224; conditions: LacβMU 1.0 mM as acceptor, pH 8.0, 20 °C

CC(=O)N[C@H]1[C@H]([C@H](O)[C@H](O)CO)O[C@](OP(=O)(O)OC[C@H]2O[C@@H](n3ccc(N)nc3=O)[C@H](O)[C@@H]2O)(C(=O)O)C[C@@H]1O [CMP-Neu5Ac]
Km (mM) [1]: (1.8±0.4)×10 mM

CC(=O)N[C@H]1[C@@H](O[C@H](C)[C@H](N)C(=O)O)O[C@H](CO)[C@H](O)[C@@H]1O [GalNAcαThr]
Km ([2]; CMP-Neu5Ac 4.0 mM, pH 8.0): 7.2 ± 3 mM

GalNAcα2AA
Km ([2]; CMP-Neu5Ac 4.0 mM, pH 5.0): 5.5 ± 1 mM

CC(=O)N[C@H]1[C@@H](OC[C@H](N)C(=O)O)O[C@H](CO)[C@H](O)[C@@H]1O [GalNAcαSer]
Km ([2]; CMP-Neu5Ac 2.0 mM, pH 8.0): 1.7 ± 0.7 mM

B1: Psp2,6ST(15–501)-His6 (Photobacterium sp. JT-ISH-224) (protein)
chain: CNNSEENTQSIIKNDINKTIIDEEYVNLEPINQSNISFTKHSWVQTCGTQQLLTEQNKESISLSVVAPRLDDDEKYCFDFNGVSNKGEKYITKVTLNVVAPSLEVYVDHASLPTLQQLMDIIKSEEENPTAQRYIAWGRIVPTDEQMKELNITSFALINNHTPADLVQEIVKQAQTKHRLNVKLSSNTAHSFDNLVPILKELNSFNNVTVTNIDLYDDGSAEYVNLYNWRDTLNKTDNLKIGKDYLEDVINGINEDTSNTGTSSVYNWQKLYPANYHFLRKDYLTLEPSLHELRDYIGDSLKQMQWDGFKKFNSKQQELFLSIVNFDKQKLQNEYNSSNLPNFVFTGTTVWAGNHEREYYAKQQINVINNAINESSPHYLGNSYDLFFKGHPGGGIINTLIMQNYPSMVDIPSKISFEVLMMTDMLPDAVAGIASSLYFTIPAEKIKFIVFTSTETITDRETALRSPLVQVMIKLGIVKEENVLFWA
kcat [3]: 4.83 ± 0.5 s⁻¹
kcat/Km [3]: 283 M⁻¹ s⁻¹

B2: Psp2,6ST(15–501)-His6 (Photobacterium sp. JT-ISH-224; A366G) (protein)
chain: CNNSEENTQSIIKNDINKTIIDEEYVNLEPINQSNISFTKHSWVQTCGTQQLLTEQNKESISLSVVAPRLDDDEKYCFDFNGVSNKGEKYITKVTLNVVAPSLEVYVDHASLPTLQQLMDIIKSEEENPTAQRYIAWGRIVPTDEQMKELNITSFALINNHTPADLVQEIVKQAQTKHRLNVKLSSNTAHSFDNLVPILKELNSFNNVTVTNIDLYDDGSAEYVNLYNWRDTLNKTDNLKIGKDYLEDVINGINEDTSNTGTSSVYNWQKLYPANYHFLRKDYLTLEPSLHELRDYIGDSLKQMQWDGFKKFNSKQQELFLSIVNFDKQKLQNEYNSSNLPNFVFTGTTVWGGNHEREYYAKQQINVINNAINESSPHYLGNSYDLFFKGHPGGGIINTLIMQNYPSMVDIPSKISFEVLMMTDMLPDAVAGIASSLYFTIPAEKIKFIVFTSTETITDRETALRSPLVQVMIKLGIVKEENVLFWA
Km [4]: (4.1±0.4)×10^−1 mM
kcat [4]: 1.67 ± 0.167 s⁻¹
kcat/Km [4]: 4000 M⁻¹ s⁻¹
Km [5]: (6.3±0.5)×10^−1 mM
kcat [5]: 2.17 ± 0.167 s⁻¹
kcat/Km [5]: 3500 M⁻¹ s⁻¹
